In brackets after ≈: the same amount, converted by molar mass. Activity calls are given as the source filed them. No cut-off for these calls is given here.
What was measured:
[1] = system: Pseudomonas aeruginosa; test: Antibiotic activity against Pseudomonas aeruginosa POA1 assessed as reduction in bacterial cell growth by measuring resazurin reduction incubated for 6 days by fluorescence microplate based assay; type: functional; settings: POA1, 144 h, time 6 day
[2] = Toxicity in noninfected zebrafish larvae assessed as toxic effect; design: species or system Danio rerio; settings: in vivo
[3] = system: Staphylococcus aureus; test: Antibiotic activity against Staphylococcus aureus SH1000 assessed as reduction in bacterial cell growth by measuring resazurin reduction incubated for 6 days by fluorescence microplate based assay; type: functional; settings: SH1000, 144 h, time 6 day
Summary of the method: (§1)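 E. coli BW25113, E. coli ΔtolC and S. aureus SH1000 were cultured and tested in cation-adjusted Mueller Hinton II broth. Viability was read by adding resazurin and measuring resorufin fluorescence at Ex 530 nm / Em 590 nm.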

[4] = system: Mycobacterium tuberculosis; test: Bactericidal activity against Non-replicating Mycobacterium tuberculosis ss18b-lux assessed as bacterial killing by measuring CFU after 1 week; type: functional, organism-based; settings: time 1.0 weeks, DDE = dose-dependent effect
Summary of the method: (§2)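 Streptomycin-dependent 18b-lux starved of streptomycin for 14 days (OD600 reset to 0.2 on days 7 and 13) to become non-replicating. Diluted to OD600 0.15 on dispensed compound and held at 37°C. On day 7, active wells plated on 7H11-OADC with 50 µg/mL streptomycin and incubated up to 8 weeks for cfu.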

[5] = system: Mycobacterium tuberculosis; test: Bactericidal activity against Non-replicating Mycobacterium tuberculosis ss18b-lux assessed as decrease in colony forming unit measured at 4.8 uM after 1 weeks; type: functional; summary of the method: as §2
[6] = system: Mycobacterium marinum; test: In vivo antimycobacterial efficacy in Mycobacterium marinum expressing Wasabi infected zebrafish larvae assessed as prolongation of survival time at 4.8 uM treated for 4 days after 1 day post infection; type: functional; settings: time 4 day
[7] = system: Mycobacterium tuberculosis; test: Antimycobacterial activity against Mycobacterium tuberculosis H37Rv infected in human A-THP1 macrophages assessed as viability of infected macrophages incubated for 96 hrs by fluorescence microplate assay; type: functional, organism-based
Summary of the method: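 THP-1 cells differentiated with 50 ng/mL PMA for 72 h, infected with log-phase H37Rv (MOI 10, 2 h), and extracellular bacteria killed with 50 µg/mL amikacin for 1 h. Cells detached and seeded at 5×10⁵/mL in RPMI-10% FBS with PMA onto pre-dispensed compound, 96 h at 37°C, 5% CO₂. Macrophage viability by 0.05% resazurin fluorescence.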

[8] = system: Mycobacterium marinum; test: in vivo antimycobacterial efficacy in Mycobacterium marinum infected zebrafish larvae assessed as reduction in bacterial burden at 0.25 to 2 micog/ml measured after 2 to 4 days off post infection; type: functional, organism-based; settings: time 2-4 day
[9] = system: Escherichia coli; test: Antibiotic activity against Escherichia coli deltatolC BW25113 deltatolC assessed as reduction in bacterial cell growth by measuring resazurin reduction incubated for 6 days by fluorescence microplate based assay; type: functional; settings: 144 h, time 6 day; summary of the method: as §1
[10] = Metabolic stability in mouse liver microsomes; type: ADME, Microsome
[11] = system: Mycobacterium tuberculosis; test: Antibiotic activity against Mycobacterium tuberculosis H37Rv assessed as reduction in bacterial cell growth by measuring resazurin reduction incubated for 6 days by fluorescence microplate based assay; type: functional; settings: 144 h, time 6 day
[12] = target: T1, Type II NADH:quinone oxidoreductase NdhA (Mycobacterium tuberculosis, UniProt P95200); test: Inhibition of Mycobacterium smegmatis MC2 155 recombinant ndhA assessed as rate of NADH oxidation in the presence of an electron acceptor menadione; design: species or system Mycolicibacterium smegmatis
T1 sequence (P95200 whole entry): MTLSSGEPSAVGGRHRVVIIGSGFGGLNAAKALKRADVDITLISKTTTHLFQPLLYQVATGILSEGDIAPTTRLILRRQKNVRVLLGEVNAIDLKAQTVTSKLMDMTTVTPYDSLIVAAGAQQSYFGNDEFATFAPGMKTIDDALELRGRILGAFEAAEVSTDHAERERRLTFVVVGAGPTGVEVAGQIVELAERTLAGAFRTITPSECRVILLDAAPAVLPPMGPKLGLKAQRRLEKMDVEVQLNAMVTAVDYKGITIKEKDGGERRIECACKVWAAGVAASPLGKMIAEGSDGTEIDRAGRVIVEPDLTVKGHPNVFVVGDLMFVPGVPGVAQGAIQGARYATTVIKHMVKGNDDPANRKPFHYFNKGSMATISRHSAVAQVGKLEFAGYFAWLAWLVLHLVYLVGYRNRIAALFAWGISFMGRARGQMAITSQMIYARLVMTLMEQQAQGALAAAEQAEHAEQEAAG

[13] = Octanol/PBS partition coefficient, logD of compound at pH 7.4 measured after 2 hrs by shake flask method; type: physicochemical; settings: octanol/water, pH 7.4, 2 h
Summary of the method: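 A 10 mM DMSO stock was diluted 50-fold into 1:1 octanol:PBS pH 7.4 and shaken gently for 2 h at room temperature. Each phase was diluted 50-fold in MeOH and quantified by LC-MS/MS. LogD = log of the octanol/PBS concentration ratio from mass signals. Run in triplicate.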

[14] = system: Mycobacterium tuberculosis; test: Bactericidal activity against Non-replicating Mycobacterium tuberculosis ss18b-lux model assessed as decrease in luminescence at 10 to 10000 nM; type: functional, organism-based; settings: dose 10-10000 nM, TDE = time-dependent effect
Summary of the method: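 Non-replicating streptomycin-starved 18b-lux (14-day starvation) diluted to OD600 0.15 in white 96-well plates with compound and incubated at 37°C. Luminescence read on days 1, 2, 5 and 7 and expressed relative to no-antibiotic controls (n ≥ 3).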

[15] = system: Mycobacterium tuberculosis; test: Antimycobacterial activity against Mycobacterium tuberculosis H37Rv assessed as reduction in bacterial cell growth by measuring resazurin reduction incubated for 6 days by fluorescence microplate based assay; type: functional; settings: time 6 day
[16] = system: Escherichia coli; test: Antibiotic activity against Escherichia coli BW25113 assessed as reduction in bacterial cell growth by measuring resazurin reduction incubated for 6 days by fluorescence microplate based assay; type: functional; settings: BW25113, 144 h, time 6 day; summary of the method: as §1
[17] = system: Mycobacterium avium; test: Antibiotic activity against Mycobacterium avium TMC 724, ATCC-25291 assessed as reduction in bacterial cell growth by measuring resazurin reduction incubated for 6 days by fluorescence microplate based assay; type: functional; settings: TMC 724, ATCC-25291, 144 h, time 6 day
[18] = system: Mycobacterium tuberculosis; test: Bactericidal activity against replicating Mycobacterium tuberculosis H37Rv assessed as reduction in colony forming unit measured at 2 to 4 times of MIC after 1 to 2 weeks; type: functional; settings: time 1-2 weeks
Summary of the method: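 Mid-log H37Rv in 7H9-GTy-OADC diluted to OD600 0.02 (~1×10⁶ cfu/mL) and exposed to compound in 96-well replica plates for 1 or 2 weeks. For the 3 lowest concentrations without visible growth, serial 10-fold dilutions plated on 7H11-OADC and cfu counted over 6 weeks at 37°C. Four independent experiments; log10 cfu/mL ± SD.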

[19] = system: Mycolicibacterium smegmatis; test: Antibiotic activity against Mycobacterium smegmatis mc2155 assessed as reduction in bacterial cell growth by measuring resazurin reduction incubated for 6 days by fluorescence microplate based assay; type: functional; settings: mc2155, 144 h, time 6 day
[20] = system: Mycobacteroides abscessus; test: Antibiotic activity against Mycobacterium abscessus CIP104536, Rough variant assessed as reduction in bacterial cell growth by measuring resazurin reduction incubated for 6 days by fluorescence microplate based assay; type: functional; settings: 144 h, time 6 day
[21] = system: Acinetobacter baumannii; test: Antibiotic activity against Acinetobacter baumannii LMG-17978 assessed as reduction in bacterial cell growth by measuring resazurin reduction incubated for 6 days by fluorescence microplate based assay; type: functional; settings: LMG-17978, 144 h, time 6 day

SMILES: CC(C)[C@H]1CO[C@]23CCN(Cc4ccc(C(F)(F)F)cc4)C[C@H]2CCC(=O)N13
- MIC [1]: > 100 µM
- Activity [2]: Non-Toxic
- MIC [3]: > 100 µM
- Activity [4]: Dde
- Activity [5]: 1 log10CFU
- Time [6]: 3 days
- IC50 [7]: 460 nM
- Activity [8]: Active
- MIC [9]: 100 µM (≈ 39.6 µg/mL)
- Drug metabolism [10]: Metabolite_Detected
- MIC [11]: 0.1 µM (≈ 0.0396 µg/mL)
- IC50 [12]: 59 nM
- logD [13]: 3.4
- Activity [14]: Tde
- MIC98 [15]: 0.1 µM (≈ 0.0396 µg/mL)
- MIC [16]: > 100 µM
- MIC [17]: 0.55 µM (≈ 0.218 µg/mL)
- Activity [18]: 0.8 log10CFU
- MIC [19]: 1.3 µM (≈ 0.515 µg/mL)
- MIC [20]: 6.3 µM (≈ 2.5 µg/mL)
- MIC [21]: > 100 µM
